Only some compounds are listed: those with a hit (about 1.8% of all), similar ones and a draw of the others.
CHRM4 PAM: human M4 muscarinic receptor positive allosteric modulators, primary screen, CHO-K1 cells, Fluo-8 calcium fluorescence; CHO-K1 hM4/Gqi5, ACh EC20; 0% = ACh EC20, 100% = maximal ACh; activation, % at 3 µM; 0.4% of 360,000 active; AID 624126, 2012;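 active = activation above its plate's cutoff, the mean activation of sample wells plus 3 SD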
M4 ag: human M4 muscarinic receptor agonists, primary screen, CHO-K1 cells, Fluo-8 calcium fluorescence; Muscarinic acetylcholine receptor M4 (Homo sapiens), P08173; CHO-K1 hM4/Gqi5; vehicle 0%, full acetylcholine response 100%; activation, % at 3 µM; 0.14% of 360,000 active; AID 624127, 2012;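 active = activation above the run mean over all test wells plus 3 SD, cut at about 32% in these data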;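 also: peak over basal fluorescence ratio per well then scaled between controls; 0% = DMSO wells and 100% = acetylcholine at EC100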
M5 PAM: human M5 muscarinic receptor positive allosteric modulators, primary screen, CHO-K1 cells, Fluo-8 calcium fluorescence; AID 624038, 2012; Muscarinic acetylcholine receptor M5 (Homo sapiens), P08912; 0.3% of 360,000 active; CHO-K1 hM5, ACh EC20 PAM; 0% = ACh EC20, 100% = ACh EC100; activation, % at 3 µM;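 active = activation above the run cutoff, the mean activation of all test compounds plus 3 SD, cut at about 18% in these data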
Target sequence (P08912 whole entry, looked up): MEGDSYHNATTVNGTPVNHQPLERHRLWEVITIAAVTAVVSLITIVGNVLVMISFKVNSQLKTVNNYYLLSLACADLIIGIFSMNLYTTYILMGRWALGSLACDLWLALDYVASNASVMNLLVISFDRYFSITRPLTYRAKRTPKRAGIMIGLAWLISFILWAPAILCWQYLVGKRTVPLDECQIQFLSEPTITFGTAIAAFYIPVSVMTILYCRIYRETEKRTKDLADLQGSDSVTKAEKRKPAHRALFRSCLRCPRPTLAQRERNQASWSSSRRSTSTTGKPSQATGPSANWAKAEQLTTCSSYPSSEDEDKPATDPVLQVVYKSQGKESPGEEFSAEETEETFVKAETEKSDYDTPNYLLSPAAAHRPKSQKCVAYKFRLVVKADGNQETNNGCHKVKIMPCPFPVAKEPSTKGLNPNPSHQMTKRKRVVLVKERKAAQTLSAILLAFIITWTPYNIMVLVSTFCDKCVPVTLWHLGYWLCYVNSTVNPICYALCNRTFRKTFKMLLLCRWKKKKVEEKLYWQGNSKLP
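System: CHO-K1 cell line with stable human muscarinic M5 receptor expression | Also added: EC20 acetylcholine as agonist stimulus | Compound: One concentration, 3 µM final (nominal) | Timing: Fluo-8 loading 80 min at 37 °C plus 30 min room temperature | Measured by: Fluo-8 calcium dye fluorescence, kinetic read | Read-out basis: % activation, ACh-normalized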
M4 antag: human M4 muscarinic receptor antagonists, primary screen, CHO cells, Fluo-8 calcium fluorescence; CHO-hM4 cells, ACh EC80; AID 624125, 2012; inhibition, % at 3 µM; Muscarinic acetylcholine receptor M4 (Homo sapiens), P08173; 0.73% of 360,000 active;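 active = inhibition above its plate's cutoff, the mean inhibition of sample wells plus 3 SD, cut at about 27% in these data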;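 also: 0% = acetylcholine EC80 with DMSO and 100% = DMSO without agonist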
M5 antag: human M5 muscarinic receptor antagonists, primary screen, CHO cells, Fluo-8 calcium fluorescence | Muscarinic acetylcholine receptor M5 (Homo sapiens), P08912 | CHO-hM5 cells, ACh EC80 | inhibition, % at 3 µM | 0.59% of 360,000 active | AID 624040, 2012;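 active = inhibition above a per-plate cutoff, the mean of that plate's test compounds plus 3 SD, cut at about 27% in these data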;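 also: 0% = acetylcholine EC80 with DMSO and 100% = DMSO without agonist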
M5 ag: human M5 muscarinic receptor agonists, primary screen, CHO-K1 cells, Fluo-8 calcium fluorescence; Muscarinic acetylcholine receptor M5 (Homo sapiens), P08912; CHO-K1 hM5 cells; 0% DMSO wells, 100% maximal acetylcholine response; activation, % at 3 µM; 0.19% of 360,000 active; AID 624037, 2012;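 active = activation above the run's mean over test compounds plus 3 SD, cut at about 23% in these data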;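 also: signal is peak over basal fluorescence ratio across the kinetic read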
* hit, by the source's call.

SMILES	CHRM4 PAM	M4 ag	M5 PAM	M4 antag	M5 antag	M5 ag
C=CCC1(C)C(=O)N(c2ccccc2)c2ccccc21 (configuration not stated)	0.5	-2.5	1.8	1.2	-4.0	-2.1
O=C(CSc1nc2ccccc2o1)N1c2ccccc2Sc2ccc(C(F)(F)F)cc21	-1.3	-0.2	-1.1	3.8	-5.6	-0.6
CC1(C)CC(NC(=O)c2cc(COc3cccc(C(F)(F)F)c3)on2)CCO1 (configuration not stated)	-3.5	4.8	-1.7	-6.5	7.5	-2.7
CC1(C)N=C(N)N=C(N)N1c1ccccc1	6.6	0.6	2.6	-4.4	-1.2	-6.4
Nc1nc(Nc2ccccc2)nc(NCc2ccccc2)c1[N+](=O)[O-]	-21.7	-1.0	3.1	-4.0	4.6	-5.5
COc1ccccc1NS(=O)(=O)c1cccc(NC(=O)Nc2cccc(Cl)c2)c1	-15.0	18.4	-18.7	47.5*	58.8*	5.2
CN(C)CC/C=C1/c2cc(F)ccc2CSc2ccc(F)cc21	-37.2	1.4	-19.8	83.8*	98.4*	-7.2
CC1=C(C(=O)N2CCOCC2)CC(CC(=O)NCCc2ccccn2)C(=O)N1Cc1ccccc1 (configuration not stated)	-2.8	1.2	5.7	5.4	-3.0	1.8
COc1ccccc1NC(=O)C1=C(C)NC(=O)NC1c1ccc(C)cc1 (configuration not stated)	-12.6	-0.4	-6.4	32.1*	0.5	-2.9
COCCN(C(=O)CCl)C(C(=O)NC1CCCCC1)c1ccccc1C (configuration not stated)	-11.8	-0.7	0.9	14.2	-1.1	-2.8
CCOC(=O)C1(C)CCN1C(=O)c1ccc(C(=O)OC)cc1 (configuration not stated)	4.7	0.8	2.6	6.0	26.0	-0.1
c1ccc(-c2ccc(OCCCNC3CCCC3)cc2)cc1	-21.6	29.5	-16.5	39.2*	32.8*	4.2
CCCC1=NN2C(=N)/C(=C\c3cc(C)n(Cc4ccccc4)c3C)C(=O)N=C2S1	-15.6	42.2*	-29.7	0.9	11.5	36.1*
C=CCc1c(C)nc(-c2ccccc2)nc1N/N=C(\C)c1ccccc1	-8.9	-1.2	-5.5	35.1*	8.6	-4.2
C=CCc1cccc(/C=N/n2cnnc2)c1O	40.7*	1.4	0.4	13.3	-1.6	2.2
CCN1CCN(c2ccc(NC(=O)c3cc4ccccc4cc3OC)cc2C)CC1	-12.8	6.6	-42.0	18.9	56.1*	-9.1
Cc1ccccc1-n1c(O)c(/C=N/N2CCCCC2c2cccnc2)c(=O)[nH]c1=O (configuration not stated)	24.2*	1.4	29.5*	-5.7	2.5	12.4
CC(=O)c1ccc(N2CCN(CC(O)COC(c3ccccc3)c3ccccc3)CC2)cc1 (configuration not stated)	-22.5	6.1	-15.4	40.5*	16.9	-7.5
Nc1ncnc2c1ncn2C1CCCC1	1.6	0.2	0.4	-3.5	-4.3	0.1
CCCCN1C(=O)C(CC(=O)NCc2cccc3ccccc23)CC(C(=O)N(C(C)C)C(C)C)=C1C (configuration not stated)	-3.0	3.0	-6.4	-4.4	-4.0	-0.8
CCCOc1ccc2c(c1)C(=NN=C(N)N)c1cc(OCCC)ccc1-2	28.4*	4.3	1.9	-7.3	10.6	2.0
O=C(OCc1ccccc1)N1CCC2CC1c1c(-c3ccc(C(F)(F)F)cc3)cccc12 (configuration not stated)	6.6	0.6	1.1	-17.7	-6.5	0.4
COc1ccc2[nH]cc(/C=N/NS(=O)(=O)c3ccc(C)cc3)c2c1	7.2	6.5	-2.6	28.3*	2.6	0.7
Cc1ccc(S(=O)(=O)N2CCC(=O)N(CCOC(=O)Nc3cccc(Cl)c3)CC2)cc1	9.3	9.7	30.2*	-0.4	-86.0	12.4
O=C(Nc1ccc2c(c1)OCCO2)C(c1ccnc2ccccc12)N1CCN(c2ccc(F)cc2)CC1 (configuration not stated)	-1.7	2.0	19.3*	-1.9	-4.0	20.5
SMILES	CHRM4 PAM	M4 ag	M5 PAM	M4 antag	M5 antag	M5 ag
O=C1C(=O)N(CCN2CCOCC2)C(c2ccc([N+](=O)[O-])cc2)/C1=C(/O)c1ccc2c(c1)OCO2 (configuration not stated)	21.7*	2.8	4.5	-2.4	1.1	-3.0
O=C(Nc1ccc(F)cc1)C1CCCN(S(=O)(=O)c2cccc3nonc23)C1 (configuration not stated)	2.9	2.7	1.0	-18.1	4.7	-1.1
CN(C)c1ccc(/C=C/C(=O)c2cccnc2)cc1	-15.4	39.1*	-27.9	15.6	26.5	106.8*
CCOc1ccc(NS(=O)(=O)c2ccc(C(=O)NNC(=O)c3ccccc3O)cc2)cc1	20.8	1.5	7.8	-12.5	-1.3	6.6
O=C(COC(=O)Cc1ccc(F)cc1)NC1CCCCC1	-1.9	1.2	-5.4	10.1	16.9	-0.9
COC(c1ccccc1)c1nnc(CCC(=O)N2CCN(Cc3cccs3)CC2)o1 (configuration not stated)	-1.4	1.9	-1.8	1.3	3.9	-3.3
CCOC(=O)c1ccc(NC(=O)NNS(=O)(=O)c2cc(OC)ccc2OC)cc1	-6.8	2.6	-3.5	1.4	4.2	-1.5
COc1ccc(S(=O)(=O)N2CCc3ccccc32)cc1C(=O)Nc1ccc(C(N)=O)cc1	-8.1	10.3	-36.6	3.5	36.5*	-3.1
COc1ccc(CN(CC(=O)NCCc2ccccc2)C(=O)CCC(=O)Nc2cc(C)ccn2)cc1	-3.2	4.9	-0.4	-8.2	9.5	-1.6
CCn1c(SCC(=O)N2CCCC2)nc2c(c1=O)SC(C)C2 (configuration not stated)	-16.2	-1.1	-14.1	84.3*	4.0	0.3
N#Cc1ccccc1Cn1cc(/C=C/[N+](=O)[O-])c2ccccc21	-13.3	4.5	-1.5	16.2	50.1*	15.4
COc1ccc(-c2[nH]c(-c3ccc(C)cc3)nc2SCC(=O)NCc2ccco2)cc1OC	20.6*	0.3	3.7	-24.3	-8.7	-1.9
Cc1cc(C)n(Cc2cccc(C(=O)N/N=C/c3ccncc3)c2)n1	1.9	2.7	2.1	-4.4	9.9	-0.4
Cc1ccc(C(=O)NCCN2CCC(n3c(=O)[nH]c4ccccc43)CC2)cc1C	-1.3	7.2	-11.3	-20.9	-7.1	-4.8
O=C(NCc1cccnc1)/C(=C/c1ccc(-c2ccc(Cl)cc2)o1)S(=O)(=O)c1ccccc1	-19.7	8.7	-2.6	27.6*	-0.7	2.7
COC(=O)c1cn(-c2ccccc2)nc1-c1ccc(OC)c(OC)c1	5.3	4.6	19.2*	-23.6	11.9	6.0
